The term Ki denotes a measure of affinity in units of concentration, obtained from inhibition or displacement. Higher therefore signals lower affinity. The term Km denotes the concentration of substrate that gives half-maximal velocity. A word on the kcat: it is the number of substrate molecules converted per active site and unit of time at saturation.

Data set [1] concerns the target β-galactosidase (A. oryzae) (Aspergillus oryzae, UniProt Q2UCU3). Put plainly: Assay for the inhibited enzymatic substrate hydrolysis. The format is biochemical. To be noted: 50 mM acetate buffer pH 5.0, 30 °C.
A short description of another data set: Amidine stability assay. The format is physicochemical. The procedure, abridged:
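Test compound kept as a 0.168 M stock in nanopure water at ambient temperature, and aliquots were diluted into the incubation buffer. Samples were flash-frozen in liquid nitrogen and stored at −18°C until analysis. Quantification was by HPLC on a carbohydrate Na+ (8%) column at 80°C, with nanopure water as eluent at 0.4 mL/min and light-scattering detection.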

The test system of data set [2] is β-galactosidase (A. oryzae). Nature of the data set: Assay for enzymatic substrate hydrolysis. Format: biochemical, Aspergillus oryzae. The note with it: 50 mM acetate buffer pH 5.0, 30 °C, no inhibitor.
Data set [3] can be described thus: Water solubility under the kinetic assay conditions. To be noted: under the used assay condition (50 mM acetate buffer pH 5). The format is physicochemical.

Sequence of β-galactosidase (A. oryzae) (Aspergillus oryzae, UniProt Q2UCU3) (Q2UCU3 19-1005): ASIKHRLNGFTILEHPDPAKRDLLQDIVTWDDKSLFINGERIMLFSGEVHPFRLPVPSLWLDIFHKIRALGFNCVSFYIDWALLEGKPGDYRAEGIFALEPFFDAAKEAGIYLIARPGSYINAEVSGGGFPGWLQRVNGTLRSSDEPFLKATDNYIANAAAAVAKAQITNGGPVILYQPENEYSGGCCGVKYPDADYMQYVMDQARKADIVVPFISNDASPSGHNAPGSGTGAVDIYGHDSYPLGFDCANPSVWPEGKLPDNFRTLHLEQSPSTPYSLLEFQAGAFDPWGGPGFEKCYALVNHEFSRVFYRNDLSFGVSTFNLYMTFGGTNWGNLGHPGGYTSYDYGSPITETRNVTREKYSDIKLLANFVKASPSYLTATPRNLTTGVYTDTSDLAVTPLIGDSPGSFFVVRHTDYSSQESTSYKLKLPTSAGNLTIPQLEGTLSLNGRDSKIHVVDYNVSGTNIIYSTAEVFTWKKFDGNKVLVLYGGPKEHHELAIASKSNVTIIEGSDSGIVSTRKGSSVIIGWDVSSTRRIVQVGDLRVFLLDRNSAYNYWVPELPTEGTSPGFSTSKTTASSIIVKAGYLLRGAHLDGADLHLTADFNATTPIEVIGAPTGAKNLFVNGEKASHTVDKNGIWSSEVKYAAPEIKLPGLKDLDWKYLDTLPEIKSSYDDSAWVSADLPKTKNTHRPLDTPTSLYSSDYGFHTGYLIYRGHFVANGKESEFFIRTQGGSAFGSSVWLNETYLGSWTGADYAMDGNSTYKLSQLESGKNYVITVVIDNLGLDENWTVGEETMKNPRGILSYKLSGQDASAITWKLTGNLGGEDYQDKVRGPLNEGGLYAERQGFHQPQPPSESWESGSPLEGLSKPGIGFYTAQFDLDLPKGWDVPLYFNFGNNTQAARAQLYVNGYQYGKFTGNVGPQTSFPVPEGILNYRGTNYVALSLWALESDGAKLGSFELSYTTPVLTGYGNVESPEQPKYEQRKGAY

Consider `Cc1ccc(CN=C2N[C@H](CO)[C@H](O)[C@H](O)[C@H]2O)cc1` [1d, p-methylbenzyl-D-galactonoamidine], for which the Ki in data set [1] (substrate 2a) was 23.3 nM; in data set [1] (substrate 2b), 14.1 nM; in data set [1] (substrate 2c), 13.3 nM; in data set [1] (substrate 2e), 16.5 nM; in data set [1] (substrate 2f), 24.6 nM; in data set [1] (substrate 2g), 55.7 nM. Further, the Ki stood at 11.5 nM in data set [1] (substrate 2i), 8 nM in data set [1] (substrate 2k), 15.1 nM in data set [1] (substrate 2h) and 11.6 nM in data set [1] (substrate 2d). Also, the stability result in “Amidine stability assay” (5 mM CAPS buffer at pH 10.5 and 0°C, preliminary results) is “sufficient stability”; in “Amidine stability assay” (5 mM TAPS buffer at pH 9 and 10°C, preliminary results), “sufficient stability”; in “Amidine stability assay” (50 mM CAPS buffer at pH 10.5 and 72°C), “insufficient stability”. The “stability (HPLC)” value in “Amidine stability assay” (acetate buffer at 30°C, same amount of time (3h)) is listed as “no evidence for compound decomposition”. For the same molecule, the time found stable in “Amidine stability assay” (nanopure water at 30, 50 or 72°C) was ≥ 3 h.

In the case of `OCC1NC(=NCc2cccc(F)c2)C(O)C(O)C1O` [1f, 3-fluorobenzyl-D-galactonoamidine], the Ki in data set [1] (substrate 2a) is 16.4 nM; in data set [1] (substrate 2b), 22.3 nM; in data set [1] (substrate 2c), 18.1 nM; in data set [1] (substrate 2e), 14.2 nM; in data set [1] (substrate 2f), 30.3 nM; in data set [1] (substrate 2g), 58.1 nM. Further, the Ki in data set [1] (substrate 2i) was determined as 13.7 nM; in data set [1] (substrate 2k), 20.3 nM; in data set [1] (substrate 2h), 22.8 nM; in data set [1] (substrate 2d), 13.3 nM.

`O=[N+]([O-])c1ccccc1O[C@@H]1O[C@H](CO)[C@H](O)[C@H](O)[C@H]1O` [2a, 2-nitrophenyl-β-D-galactopyranoside, reference compound]: in data set [2], the Km came to 1270 µM and the kcat came to 76.5 s⁻¹.

Consider `Cc1ccc(O[C@@H]2O[C@H](CO)[C@H](O)[C@H](O)[C@H]2O)c([N+](=O)[O-])c1` [2b, 4-Methyl-2-nitrophenyl-β-D-galactopyranoside], for which, in data set [2], the Michaelis constant (Km) is 1490 µM and the kcat stood at 80.13 s⁻¹.

On to `O=[N+]([O-])c1cc(F)ccc1O[C@@H]1O[C@H](CO)[C@H](O)[C@H](O)[C@H]1O` [2c, 4-Fluoro-2-nitrophenyl-β-D-galactopyranoside], for which, in data set [2], the Km was found to be 1240 µM and the kcat is 77.63 s⁻¹.

Regarding `O=[N+]([O-])c1cc(Cl)ccc1O[C@@H]1O[C@H](CO)[C@H](O)[C@H](O)[C@H]1O` [2d, 4-Chloro-2-nitrophenyl-β-D-galactopyranoside], in data set [2], the Km came out at 960 µM and the kcat was 68.97 s⁻¹.

As for `O=[N+]([O-])c1cc(Br)ccc1O[C@@H]1O[C@H](CO)[C@H](O)[C@H](O)[C@H]1O` [2e, 4-Bromo-2-nitrophenyl-β-D-galactopyranoside], in data set [2], the Km turned out to be 1100 µM and the kcat is 64.7 s⁻¹.

Take `O=[N+]([O-])c1ccc(F)cc1O[C@@H]1O[C@H](CO)[C@H](O)[C@H](O)[C@H]1O` [2f, 5-Fluoro-2-nitrophenyl-β-D-galactopyranoside]: in data set [2], the Km turned out to be 1780 µM and the kcat was 64.77 s⁻¹.

With `Cc1ccc([N+](=O)[O-])c(O[C@@H]2O[C@H](CO)[C@H](O)[C@H](O)[C@H]2O)c1` [2g, 5-Methyl-2-nitrophenyl-β-D-galactopyranoside], in data set [2], the Km amounted to 4270 µM and the kcat was found to be 70.15 s⁻¹.

Take `O=[N+]([O-])c1ccc(O[C@@H]2O[C@H](CO)[C@H](O)[C@H](O)[C@H]2O)cc1` [2h, 4-nitrophenyl-β-D-galactopyranoside, reference compound]: in data set [2], the Km came to 840 µM and the kcat turned out to be 53.97 s⁻¹.

Turning to `O=[N+]([O-])c1ccc(O[C@@H]2O[C@H](CO)[C@H](O)[C@H](O)[C@H]2O)c(F)c1` [2i, 2-Fluoro-4-nitrophenyl-β-D-galactopyranoside], in data set [2], the Km worked out at 920 µM and the kcat came to 61.17 s⁻¹.

For the molecule `O=[N+]([O-])c1ccc(O[C@@H]2O[C@H](CO)[C@H](O)[C@H](O)[C@H]2O)c(Cl)c1` [2k, 2-Chloro-4-nitrophenyl-β-D-galactopyranoside], in data set [2], the Km amounted to 700 µM and the kcat stood at 39.68 s⁻¹.

As for `COc1ccc(O[C@@H]2O[C@H](CO)[C@H](O)[C@H](O)[C@H]2O)c([N+](=O)[O-])c1` [2p, 4-Methoxy-2-nitrophenyl-β-D-galactopyranoside], the water solubility entry in data set [3] is reported as “surprising low water solubility”.

(Values after article PMC4096895 (Organic & biomolecular chemistry, 2014).)
